Data reported in ChEMBL document CHEMBL4118248, “Small Molecule Proprotein Convertase Subtilisin/Kexin Type 9 (PCSK9) Inhibitors: Hit to Lead Optimization of Systemic Agents” (J Med Chem, 2018).

Legend:
[1] = Intrinsic clearance in human liver microsomes; format: ADME, microsome; conditions: read-out: CLH
Rattus norvegicus [2] = assay: Toxicity in Crl:CD(SD) rat assessed as discolored/mottled liver at 50 mg/kg/day, po daily via gavage for 14 days measured on day 15 post last dose; format: organism-based; conditions: in vivo, 336 h
Method in brief: (§1)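 Male rats, 5 per group, given vehicle or compound at 50 mg/kg/day by oral gavage for 14 days. Mortality, clinical signs and hematology monitored throughout. Necropsy on day 15 with microscopy of bone marrow, ileum, duodenum, jejunum and liver. Toxicokinetics at 1, 3, 6 and 24 h post-dose on day 14.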

[3] = Lipophilicity, log D of the compound by shake flask method; format: physicochemical; conditions: octanol/water
Method in brief: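 LogD measured by the shake-flask method.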

80S Ribosome [4] = assay: Binding affinity to 80S ribosome in human HuH7 cells assessed as inhibition of PCSK9 mRNA translation after overnight incubation by ELISA; format: cell-based; conditions: huh-7
Method in brief: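 Huh7 cells kept in high-glucose DMEM, 10% BSA-free FBS, 2 mM L-glutamine, pen/strep at 37 °C, 5% CO2. Plated 7,500/well with compound or vehicle and incubated overnight (16-20 h). Secreted PCSK9 in the medium read by AlphaLISA: two antibodies to different mature-PCSK9 epitopes, biotinylated antibody 3 nM final, acceptor beads 10 µg/mL, 0.5 h rt; streptavidin donor beads 40 µg/mL, 1 h rt.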

Rattus norvegicus [5] = assay: Toxicity in Crl:CD(SD) rat assessed as single cell necrosis in crypt cells in ileum at 50 mg/kg/day, po daily via gavage for 14 days measured on day 15 post last dose; format: organism-based; conditions: in vivo, 336 h
[6] = biological target: T1, Voltage-gated inwardly rectifying potassium channel KCNH2 (Homo sapiens, UniProt Q12809); assay: Inhibition of dofetilide binding to human ERG by fluorescence polarization assay
80S Ribosome [7] = assay: Binding affinity to 80S ribosome in human HuH7 cells harboring pCMV-truncated human PCSK9 (1 to 152 residues)-proLuc assessed as inhibition of PCSK9 mRNA translation after overnight incubation by luciferase reporter gene assay; format: cell-based; conditions: huh-7
Method in brief: (§2)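 Huh7 cells stably carry human PCSK9 prodomain (aa 1-152) fused to firefly luciferase (aa 2-550) in pcDNA3.1, kept under 900 µg/mL Geneticin. Plated 10,000/well in phenol red-free DMEM/10% FBS and left 4 h, then compound added (top final 20 µM, 0.5% DMSO). Incubated overnight at 37 °C, luminescence read with SteadyGlo.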

Bone marrow cell = assay: Cytotoxicity against rat bone marrow cells assessed as reduction in cell viability after 72 hrs by CellTiter-Glo assay; format: cell-based
[8] = Intrinsic clearance in rat liver microsomes; format: ADME, microsome; conditions: read-out: CLH
[9] = Permeability from basolateral to apical side in MDCK cells harboring MDR1; format: ADME, cell-based, Canis lupus familiaris; conditions: dog, read-out: permeability
Method in brief: (§3)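 Bidirectional permeability across MDR1-transfected MDCK monolayers, apical-to-basolateral and basolateral-to-apical; Papp reported in 10^-6 cm/s.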

[10] = Fraction unbound in rat plasma; format: ADME, cell-free
Method in brief: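 Unbound fraction measured in rat plasma.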

Cytochrome P450 1A2 = biological target: T2, Cytochrome P450 1A2 (Homo sapiens, UniProt P05177); assay: Inhibition of CYP1A2 (unknown origin); format: ADME
T2 sequence (P05177 whole entry): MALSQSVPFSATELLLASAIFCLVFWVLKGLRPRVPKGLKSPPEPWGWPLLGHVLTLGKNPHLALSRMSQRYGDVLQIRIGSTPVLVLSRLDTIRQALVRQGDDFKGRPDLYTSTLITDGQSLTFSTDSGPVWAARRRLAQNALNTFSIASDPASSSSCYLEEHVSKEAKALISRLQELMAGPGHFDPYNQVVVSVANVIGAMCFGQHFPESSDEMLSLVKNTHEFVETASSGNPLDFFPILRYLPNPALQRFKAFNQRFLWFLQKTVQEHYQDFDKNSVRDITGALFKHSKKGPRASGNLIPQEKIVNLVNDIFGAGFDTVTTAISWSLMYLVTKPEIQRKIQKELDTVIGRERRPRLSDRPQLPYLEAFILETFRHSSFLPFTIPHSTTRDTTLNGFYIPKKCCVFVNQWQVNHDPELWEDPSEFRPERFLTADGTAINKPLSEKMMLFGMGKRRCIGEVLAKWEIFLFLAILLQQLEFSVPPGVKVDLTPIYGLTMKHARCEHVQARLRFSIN
Method in brief: (§4)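 Inhibition of CYP1A2, 2D6, 2C9 and 3A4 reported as IC50, or as percent inhibition at 3 µM.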

[11] = Permeability from apical to basolateral side in MDCK cells harboring MDR1; format: ADME, cell-based, Canis lupus familiaris; conditions: dog, read-out: permeability; method in brief: as §3
Cytochrome P450 2C9 = Cytochrome P450 2C9 (Homo sapiens, UniProt P11712); assay: Inhibition of CYP2C9 (unknown origin); format: ADME; method in brief: as §4
[12] = Apparent permeability in RRCK cells; format: ADME, cell-based, Canis lupus familiaris, MDCKII-LE; conditions: dog, MDCK
Method in brief: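 Passive permeability measured in RRCK cells, a modified Madin-Darby canine kidney line; Papp reported in 10^-6 cm/s.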

[13] = biological target: T1, Voltage-gated inwardly rectifying potassium channel KCNH2; assay: Inhibition of human ERG by patch clamp method
Cytochrome P450 2D6 = Cytochrome P450 2D6 (Homo sapiens, UniProt P10635); assay: Inhibition of CYP2D6 (unknown origin); format: ADME; method in brief: as §4
Cytochrome P450 3A4 = Cytochrome P450 3A4 (Homo sapiens, UniProt P08684); assay: Inhibition of CYP3A4 (unknown origin); format: ADME; method in brief: as §4
Rattus norvegicus [14] = assay: In vivo drugmetabolism in rat assessed as (R)-N-(3-Chloropyridin-2-yl)-4-(6-(methylamino)pyrazin-2-yl)-N-(piperidin-3-yl)benzamide formation; format: ADME, organism-based
Rhesus monkey = assay: In vivo drugmetabolism in non-human primate assessed as (R)-N-(3-Chloropyridin-2-yl)-4-(6-(methylamino)pyrazin-2-yl)-N-(piperidin-3-yl)benzamide formation; format: ADME, organism-based, Macaca mulatta
[15] = Selectivity index, ratio of IC50 for cytotoxicity against rat bone marrow cells to IC50 for 80S ribosome in human HuH7 cells harboring pCMV-truncated human PCSK9 (1 to 152 residues)-proLuc; format: toxicity, cell-based; conditions: read-out: Ratio IC50
[16] = biological target: T3, 80S Ribosome (Homo sapiens) (UniProt P08865+P42677+P62753+P15880+P23396+P61247+P62701+P22090+P46782+P62081+P62241+P46781+P46783+P62280+P25398+P62277+P62263+P62841+P62244+P62249+P08708+P62269+P39019+P60866+P63220+P62266+P62847+P62851+P62854+P62979+P62857+P62273+P62861+P39023+P36578+P46777+Q02878+P18124+P62424+P62917+P32969+P27635+P62906+P62913+P30050+P26373+P40429+P50914+P61313+P18621+Q07020+Q02543+P84098+P46778+P35268+P62829+P62750+P83731+P61254+P61353+P46776+P46779+P47914+P62888+P62899+P62910+P49207+P42766+P18077+Q9Y3U8+P83881+P61927+P61513+P63173+P62891+P62945+P05388+P05386); assay: Binding affinity to 80S ribosome in human HuH7 cells harboring pCMV-truncated human PCSK9 (1 to 152 residues)-proLuc assessed as inhibition of PCSK9 mRNA translation at 20 uM after overnight incubation by luciferase reporter gene assay relative to control; format: cell-based; conditions: Huh-7; method in brief: as §2
[17] = biological target: T3, 80S Ribosome (Homo sapiens); assay: Binding affinity to 80S ribosome in human HuH7 cells assessed as inhibition of PCSK9 mRNA translation at 20 uM after overnight incubation by ELISA relative to control; format: cell-based; conditions: Huh-7
CYP2D6 = CYP2D6 (Homo sapiens, UniProt P10635); assay: Inhibition of CYP2D6 (unknown origin) at 3 uM relative to control; format: ADME; method in brief: as §4
CYP2C9 = CYP2C9 (Homo sapiens, UniProt P11712); assay: Inhibition of CYP2C9 (unknown origin) at 3 uM relative to control; format: ADME; method in brief: as §4
CYP1A2 = biological target: T4, CYP1A2 (Homo sapiens, UniProt P05177); assay: Inhibition of CYP1A2 (unknown origin) at 3 uM relative to control; format: ADME; method in brief: as §4
T4 sequence (P05177 whole entry): T2 sequence (P05177 whole entry)

CYP3A4 = CYP3A4 (Homo sapiens, UniProt P08684); assay: Inhibition of CYP3A4 (unknown origin) at 3 uM relative to control; format: ADME; method in brief: as §4
Rattus norvegicus [18] = assay: Toxicity in Crl:CD(SD) rat assessed as hepatocyte vacuolation at 50 mg/kg/day, po daily via gavage for 14 days measured on day 15 post last dose; format: organism-based; conditions: in vivo, 336 h; method in brief: as §1

T1 sequence (Q12809 whole entry, the tested form may be a part): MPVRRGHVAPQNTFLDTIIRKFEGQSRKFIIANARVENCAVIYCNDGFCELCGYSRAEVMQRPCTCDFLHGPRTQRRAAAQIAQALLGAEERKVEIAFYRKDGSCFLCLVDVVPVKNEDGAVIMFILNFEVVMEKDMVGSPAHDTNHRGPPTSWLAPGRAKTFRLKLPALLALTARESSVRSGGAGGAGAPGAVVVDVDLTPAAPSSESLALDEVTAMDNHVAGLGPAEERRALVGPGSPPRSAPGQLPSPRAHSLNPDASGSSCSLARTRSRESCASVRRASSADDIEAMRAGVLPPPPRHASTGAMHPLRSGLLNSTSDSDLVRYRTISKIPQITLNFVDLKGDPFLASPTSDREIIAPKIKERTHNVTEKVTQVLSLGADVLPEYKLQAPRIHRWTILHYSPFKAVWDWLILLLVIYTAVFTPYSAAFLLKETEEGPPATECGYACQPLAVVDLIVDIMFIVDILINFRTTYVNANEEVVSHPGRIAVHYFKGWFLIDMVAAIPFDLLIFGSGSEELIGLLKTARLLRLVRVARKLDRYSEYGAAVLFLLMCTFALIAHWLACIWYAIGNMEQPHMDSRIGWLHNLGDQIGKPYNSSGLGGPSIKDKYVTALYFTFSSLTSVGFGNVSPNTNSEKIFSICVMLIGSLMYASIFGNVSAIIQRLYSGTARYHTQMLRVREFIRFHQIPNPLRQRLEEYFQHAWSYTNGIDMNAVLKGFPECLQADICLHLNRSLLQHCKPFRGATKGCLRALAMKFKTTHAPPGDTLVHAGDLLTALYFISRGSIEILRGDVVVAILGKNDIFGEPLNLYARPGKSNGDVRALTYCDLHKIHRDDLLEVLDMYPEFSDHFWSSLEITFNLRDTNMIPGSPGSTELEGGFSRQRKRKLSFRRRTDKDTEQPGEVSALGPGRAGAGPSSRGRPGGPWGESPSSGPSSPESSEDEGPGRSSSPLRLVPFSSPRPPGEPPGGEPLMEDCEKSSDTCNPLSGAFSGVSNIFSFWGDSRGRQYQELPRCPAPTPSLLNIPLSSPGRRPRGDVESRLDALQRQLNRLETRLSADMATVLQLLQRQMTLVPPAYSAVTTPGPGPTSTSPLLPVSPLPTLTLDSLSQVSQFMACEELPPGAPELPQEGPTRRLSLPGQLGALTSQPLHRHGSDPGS
Sequence of Cytochrome P450 3A4 (P08684 whole entry): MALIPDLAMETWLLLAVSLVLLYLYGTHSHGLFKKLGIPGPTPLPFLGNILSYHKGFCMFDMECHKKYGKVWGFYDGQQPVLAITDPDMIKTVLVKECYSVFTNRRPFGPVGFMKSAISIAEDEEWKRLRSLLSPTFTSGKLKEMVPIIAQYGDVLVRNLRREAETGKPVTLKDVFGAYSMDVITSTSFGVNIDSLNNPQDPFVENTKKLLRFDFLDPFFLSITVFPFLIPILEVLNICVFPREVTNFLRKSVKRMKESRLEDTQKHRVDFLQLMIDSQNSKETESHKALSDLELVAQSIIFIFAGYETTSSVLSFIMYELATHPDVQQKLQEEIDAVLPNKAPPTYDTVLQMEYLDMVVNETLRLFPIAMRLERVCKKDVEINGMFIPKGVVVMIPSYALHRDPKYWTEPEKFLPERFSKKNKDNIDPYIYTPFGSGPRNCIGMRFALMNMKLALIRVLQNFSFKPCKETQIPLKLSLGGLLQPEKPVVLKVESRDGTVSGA
Sequence of CYP3A4 (P08684 whole entry): as above
Sequence of CYP2C9 (P11712 whole entry): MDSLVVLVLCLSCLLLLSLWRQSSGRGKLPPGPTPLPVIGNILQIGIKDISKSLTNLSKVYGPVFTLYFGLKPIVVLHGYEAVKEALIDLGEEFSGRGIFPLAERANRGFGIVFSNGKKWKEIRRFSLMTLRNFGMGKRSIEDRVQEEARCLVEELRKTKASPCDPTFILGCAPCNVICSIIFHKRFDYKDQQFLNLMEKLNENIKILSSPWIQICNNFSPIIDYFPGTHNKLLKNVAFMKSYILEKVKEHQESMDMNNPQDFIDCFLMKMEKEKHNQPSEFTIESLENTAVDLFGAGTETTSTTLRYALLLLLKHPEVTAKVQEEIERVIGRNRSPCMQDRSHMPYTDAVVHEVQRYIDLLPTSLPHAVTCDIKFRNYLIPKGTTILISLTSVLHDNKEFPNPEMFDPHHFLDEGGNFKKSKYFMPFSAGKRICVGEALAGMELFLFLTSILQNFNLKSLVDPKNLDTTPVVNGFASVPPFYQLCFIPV
Sequence of Cytochrome P450 2C9 (P11712 whole entry): as above
Sequence of Cytochrome P450 2D6 (P10635 whole entry): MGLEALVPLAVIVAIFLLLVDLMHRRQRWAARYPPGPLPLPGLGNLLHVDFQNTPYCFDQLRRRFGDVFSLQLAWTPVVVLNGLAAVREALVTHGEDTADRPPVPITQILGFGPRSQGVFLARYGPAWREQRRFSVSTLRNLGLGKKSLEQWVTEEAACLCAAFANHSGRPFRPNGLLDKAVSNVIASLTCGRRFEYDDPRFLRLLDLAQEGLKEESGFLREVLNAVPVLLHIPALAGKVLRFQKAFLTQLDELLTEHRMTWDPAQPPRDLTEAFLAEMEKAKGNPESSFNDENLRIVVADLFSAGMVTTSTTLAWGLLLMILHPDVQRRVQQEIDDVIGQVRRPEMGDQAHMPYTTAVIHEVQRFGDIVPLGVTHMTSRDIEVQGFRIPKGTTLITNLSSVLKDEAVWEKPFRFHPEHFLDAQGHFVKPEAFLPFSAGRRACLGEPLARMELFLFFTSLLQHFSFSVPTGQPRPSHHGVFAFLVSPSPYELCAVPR
Sequence of CYP2D6 (P10635 whole entry): as above

| SMILES | microsomal CLint [1] | logD [3] | IC50 (80S Ribosome [4]) | Ki [6] | IC50 (80S Ribosome [7]) | IC50 (Bone marrow cell) | microsomal CLint [8] | other results |
| --- | --- | --- | --- | --- | --- | --- | --- | --- |
| O=C(c1ccc(-n2nnc3cccnc32)cn1)N(c1ncccc1Cl)[C@@H]1CCCNC1 | < 8 µL/min/mg | 0.3 | 1.44 µM | 28.8 µM | 0.71 µM | > 12.7 µM | 15.3 µL/min/mg | Activity (Rattus norvegicus [2]): Toxic; Activity (Rattus norvegicus [5]): Non-Toxic |
| Cc1cncc(-c2ccc(C(=O)N(c3ncccc3Cl)[C@@H]3CCCNC3)cc2)n1 | < 8 µL/min/mg | 0.8 to 1.37 | 2.82 µM | 38.2 µM | – | 43.7 µM | – | Papp B→A [9]: 20 ×10⁻⁶ cm/s; fraction unbound [10]: 0.41; IC50 (Cytochrome P450 1A2): > 30 µM; Papp A→B [11]: 0.7 ×10⁻⁶ cm/s; IC50 (Cytochrome P450 2C9): > 30 µM; Papp [12]: 10.5 ×10⁻⁶ cm/s; IC50 [13]: 59.8 µM; IC50 (Cytochrome P450 2D6): > 30 µM; IC50 (Cytochrome P450 3A4): > 30 µM |
| CN(C)c1cncc(-c2ccc(C(=O)N(c3ncccc3Cl)[C@@H]3CCCNC3)cc2)n1 | 18.2 µL/min/mg | 1.37 | 2.97 µM | 14.1 µM | – | 30.1 µM | – | Drug metabolism (Rattus norvegicus [14]): Metabolite_Detected; Drug metabolism (Rhesus monkey): Metabolite_Notdetected; IC50 [13]: 43.2 µM |
| O=C(c1ccc(-n2nnc3cccnc32)nc1)N(c1ncccc1Cl)[C@@H]1CCCNC1 | < 8 µL/min/mg | 0.1 | 9.24 µM | 12.7 µM | 4.1 µM | – | 14.7 µL/min/mg | – |
| CNc1cncc(-c2ccc(C(=O)N(c3ncccc3Cl)[C@@H]3CCCNC3)cc2)n1 | 8.7 µL/min/mg | 1.07 | 3.08 µM | 38.4 µM | – | 19.6 µM | – | – |
| O=C(c1ccc(-n2nnc3cccnc32)cc1)N(c1nccc2ccccc12)[C@@H]1CCCNC1 | 21.8 µL/min/mg | 1.4 | 0.9 µM | 15.8 µM | 0.39 µM | – | – | – |
| Cc1ccc2nnn(-c3ccc(C(=O)N(c4ncccc4Cl)[C@@H]4CCCNC4)cc3)c2n1 | 9 µL/min/mg | 1.2 | 0.9 µM | 34 µM | 0.45 µM | 1 µM | 38.5 µL/min/mg | selectivity ratio [15]: 2 |
| O=C(c1ccc(-n2nnc3cccnc32)cc1)N(c1ncccc1Cl)[C@H]1CCCNC1 | – | – | – | – | – | > 20 µM | – | inhibition [16]: 61%; inhibition [17]: 24%; Activity (Rattus norvegicus [2]): Toxic; Activity (Rattus norvegicus [5]): Non-Toxic |
| Cn1cc(-c2ccc(C(=O)N(c3nccc4ccccc34)[C@@H]3CCCNC3)cc2)cn1 | 13.3 µL/min/mg | 0.9 | 2.38 µM | 16 µM | 1.06 µM | 2.9 µM | – | – |
| O=C(c1ccc(-c2cnn3cccnc23)cc1)N(c1nccc2ccccc12)[C@@H]1CCCNC1 | 14.5 µL/min/mg | 1.1 | 1.29 µM | 5.4 µM | 0.69 µM | 1.4 µM | 31.2 µL/min/mg | – |
| COc1ccc(CCC(=O)N(c2nccc3ccccc23)[C@@H]2CCCNC2)cc1 | 20.6 µL/min/mg | 1.1 | 8.37 µM | 13 µM | 2.63 µM | > 20 µM | > 510 µL/min/mg | inhibition at 3 µM (CYP2D6): < 20%; inhibition at 3 µM (CYP2C9): < 20%; inhibition at 3 µM (CYP1A2): < 20%; inhibition at 3 µM (CYP3A4): < 20%; Papp [12]: 5.4 ×10⁻⁶ cm/s |
| O=C(c1ccc(-c2ccccc2)cc1)N(c1nccc2ccccc12)[C@@H]1CCCNC1 | 10.7 µL/min/mg | 2.5 | – | 2.2 µM | – | – | 57.7 µL/min/mg | inhibition [16]: 54%; inhibition [17]: 39% |
| O=C(c1ccc(-c2cnccn2)cc1)N(c1nccc2ccccc12)[C@@H]1CCCNC1 | 11 µL/min/mg | 0.7 | 9.32 µM | > 40 µM | 4.3 µM | > 20 µM | 123 µL/min/mg | – |
| Cc1cnc2c(c1)nnn2-c1ccc(C(=O)N(c2ncccc2Cl)[C@@H]2CCCNC2)cc1 | 8.8 µL/min/mg | 1.2 | 0.78 µM | 3.3 µM | 0.41 µM | > 19.7 µM | 16.5 µL/min/mg | Activity (Rattus norvegicus [18]): Toxic; Activity (Rattus norvegicus [2]): Toxic; Activity (Rattus norvegicus [5]): Non-Toxic |
